ChEMBL document CHEMBL2439991, “Restraining the flexibility of the central linker in terameprocol results in constrained analogs with improved growth inhibitory activity” (Bioorg Med Chem Lett, 2013)

Experiments:
[1] = Cytotoxicity against human U87 cells after 72 hrs by MTT assay; assay type: functional, U-87MG ATCC; conditions: U-87 MG
Summary of the method: (§1)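 MTT redox read-out; absorbance taken at 0 h (T0) and after 72 h exposure, with untreated cells as control (C). GI50 solved from (T − T0)/(C − T0) = 50%, i.e. viability halved relative to untreated after correction for time-zero cell count.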

[2] = tested on: T98G; assay: Cytotoxicity against human T98G cells after 72 hrs by MTT assay; assay type: functional; summary of the method: as §1
[3] = tested on: HeLa; assay: Cytotoxicity against human HeLa cells after 72 hrs by MTT assay; assay type: functional; summary of the method: as §1
[4] = tested on: 786-0; assay: Cytotoxicity against human 786-0 cells after 72 hrs by MTT assay; assay type: functional; conditions: 786-0, 72 h; summary of the method: as §1
[5] = tested on: T47D; assay: Cytotoxicity against human T47D cells after 72 hrs by MTT assay; assay type: functional; summary of the method: as §1
[6] = tested on: BXPC-3; assay: Cytotoxicity against human BxPC3 cells after 72 hrs by MTT assay; assay type: functional; conditions: BXPC-3, 72 h; summary of the method: as §1
[7] = tested on: NCI-H69; assay: Cytotoxicity against human H69 cells; assay type: functional, cell-based
[8] = tested on: NCI-H69; assay: Ratio of NDGA IC50 to compound IC50 for human H69 cells; assay type: functional

With COc1ccc(CCNS(=O)(=O)c2ccc(OC)c(OC)c2)cc1OC the GI50 [1] was > 100 µM, the GI50 [2] was > 100 µM and the GI50 [3] was > 100 µM. For the same molecule, the GI50 [4] was > 100 µM, the GI50 [5] was > 100 µM and the GI50 [6] was > 100 µM.
COc1ccc(C(=O)N2CCc3cc(OC)c(OC)cc3C2)cc1OC gave a GI50 [1] of 20.6 µM, a GI50 [2] of 10.1 µM and a GI50 [3] of 8.23 µM. It also gave a GI50 [4] of 24.1 µM, a GI50 [5] of 11.9 µM and a GI50 [6] of 13.6 µM.
With COc1ccc(CNC(=O)NCc2ccc(OC)c(OC)c2)cc1OC the GI50 [1] was > 100 µM, the GI50 [2] was > 100 µM and the GI50 [3] was > 100 µM. For the same molecule, the GI50 [4] was > 100 µM, the GI50 [5] was > 100 µM and the GI50 [6] was > 100 µM.
With COc1ccc(C2NCCc3cc(OC)c(OC)cc32)cc1OC (stereo not drawn) the GI50 [1] was > 100 µM, the GI50 [2] was > 100 µM and the GI50 [3] was 57.6 µM. The GI50 [4] was > 100 µM, the GI50 [5] was > 100 µM and the GI50 [6] was > 100 µM.
In the case of COc1ccc(NS(=O)(=O)c2ccc(OC)c(OC)c2)cc1OC, the GI50 [1] is reported as > 100 µM, the GI50 [2] is reported as > 100 µM and the GI50 [3] is reported as > 100 µM. For the same molecule, the GI50 [4] was > 100 µM, the GI50 [5] was > 100 µM and the GI50 [6] was > 100 µM.
With COc1ccc(C2=NCCc3cc(OC)c(OC)cc32)cc1OC the GI50 [1] was > 100 µM, the GI50 [2] was > 100 µM and the GI50 [3] was 79.3 µM. The GI50 [4] was > 100 µM, the GI50 [5] was > 100 µM and the GI50 [6] was > 100 µM.
With COc1ccc(NC(=O)c2ccc(OC)c(OC)c2)cc1OC the GI50 [1] was > 100 µM, the GI50 [2] was > 100 µM and the GI50 [3] was > 100 µM. For the same molecule, the GI50 [4] was > 100 µM, the GI50 [5] was > 100 µM and the GI50 [6] was > 100 µM.
With COc1ccc(CCNC(=O)c2ccc(OC)c(OC)c2)cc1OC the GI50 [1] was > 100 µM, the GI50 [2] was > 100 µM and the GI50 [3] was > 100 µM. For the same molecule, the GI50 [4] was > 100 µM, the GI50 [5] was > 100 µM and the GI50 [6] was > 100 µM.
With COc1ccc(CCNC(=O)Cc2ccc(OC)c(OC)c2)cc1OC the GI50 [1] was > 100 µM, the GI50 [2] was > 100 µM and the GI50 [3] was > 100 µM. The GI50 [4] was > 100 µM, the GI50 [5] was > 100 µM and the GI50 [6] was > 100 µM.
For COc1ccc(CNS(=O)(=O)c2ccc(OC)c(OC)c2)cc1OC, the GI50 [1] was > 100 µM, the GI50 [2] was > 100 µM and the GI50 [3] was > 100 µM. For the same molecule, the GI50 [4] was > 100 µM, the GI50 [5] was > 100 µM and the GI50 [6] was > 100 µM.
For COc1ccc(CC(=O)N2CCc3cc(OC)c(OC)cc3C2)cc1OC, the GI50 [1] was > 100 µM, the GI50 [2] was > 100 µM and the GI50 [3] was > 100 µM. The GI50 [4] was > 100 µM, the GI50 [5] was > 100 µM and the GI50 [6] was > 100 µM.
For COc1ccc(S(=O)(=O)N2CCc3cc(OC)c(OC)cc3C2)cc1OC, the GI50 [1] was > 50 µM, the GI50 [2] was > 50 µM and the GI50 [3] was > 50 µM. The GI50 [4] was > 50 µM, the GI50 [5] was > 50 µM and the GI50 [6] was > 50 µM.
With COc1ccc(CN2CCc3cc(OC)c(OC)cc3C2)cc1OC the GI50 [1] was > 100 µM, the GI50 [2] was > 100 µM and the GI50 [3] was 55.9 µM. For the same molecule, the GI50 [4] was > 100 µM, the GI50 [5] was 45.4 µM and the GI50 [6] was > 100 µM.
In the case of COc1ccc(C(=O)C2=NCCc3cc(OC)c(OC)cc32)cc1OC, the GI50 [1] is reported as > 100 µM, the GI50 [2] is reported as > 100 µM and the GI50 [3] is reported as 16.9 µM. The GI50 [4] was > 100 µM, the GI50 [5] was 16.1 µM and the GI50 [6] was 26.3 µM.
In the case of COc1ccc(/C=C/C(=O)NCc2ccc(OC)c(OC)c2)cc1OC, the GI50 [1] is reported as 57.1 µM, the GI50 [2] is reported as 70.3 µM and the GI50 [3] is reported as > 75 µM. The GI50 [4] was 68.4 µM, the GI50 [5] was > 100 µM and the GI50 [6] was > 75 µM.
With COc1ccc(CNC(=O)c2ccc(OC)c(OC)c2)cc1OC the GI50 [1] was > 100 µM, the GI50 [2] was > 100 µM and the GI50 [3] was > 100 µM. The GI50 [4] was > 100 µM, the GI50 [5] was > 100 µM and the GI50 [6] was > 100 µM.
With COc1ccc(CC(=O)Nc2ccc(OC)c(OC)c2)cc1OC the GI50 [1] was > 100 µM, the GI50 [2] was > 100 µM and the GI50 [3] was > 100 µM. For the same molecule, the GI50 [4] was > 100 µM, the GI50 [5] was > 100 µM and the GI50 [6] was > 100 µM.
In the case of COc1ccc(CNC(=O)Cc2ccc(OC)c(OC)c2)cc1OC, the GI50 [1] is reported as > 100 µM, the GI50 [2] is reported as > 100 µM and the GI50 [3] is reported as > 100 µM. The GI50 [4] was > 100 µM, the GI50 [5] was > 100 µM and the GI50 [6] was > 100 µM.
In the case of COc1ccc(NC(=O)Nc2ccc(OC)c(OC)c2)cc1OC, the GI50 [1] is reported as > 50 µM, the GI50 [2] is reported as > 50 µM and the GI50 [3] is reported as > 50 µM. The GI50 [4] was > 50 µM, the GI50 [5] was > 50 µM and the GI50 [6] was > 50 µM.
In the case of COc1ccc(CNC(=O)Nc2ccc(OC)c(OC)c2)cc1OC, the GI50 [1] is reported as > 100 µM, the GI50 [2] is reported as > 100 µM and the GI50 [3] is reported as > 100 µM. For the same molecule, the GI50 [4] was > 100 µM, the GI50 [5] was > 100 µM and the GI50 [6] was > 100 µM.
In the case of COc1ccc(/C=C/C=C/c2ccc(OC)c(OC)c2)cc1OC, the GI50 [1] is reported as > 100 µM, the GI50 [2] is reported as > 100 µM and the GI50 [3] is reported as > 100 µM. For the same molecule, the GI50 [4] was 2.67 µM, the GI50 [5] was > 100 µM and the GI50 [6] was 3.41 µM.
In the case of COc1ccc(/C=C/C(=O)Nc2ccc(OC)c(OC)c2)cc1OC, the GI50 [1] is reported as > 50 µM, the GI50 [2] is reported as > 50 µM and the GI50 [3] is reported as > 50 µM. For the same molecule, the GI50 [4] was > 50 µM, the GI50 [5] was > 50 µM and the GI50 [6] was > 50 µM.
For Oc1ccc(CCCCc2ccc(O)c(O)c2)cc1O, the IC50 [7] was 0.3 µM and the “Ratio IC50” value [8] was 10.
For COc1ccc(/C=C2/CCc3cc(OC)c(OC)cc32)cc1OC (mixture of isomers), the GI50 [1] was > 25 µM, the GI50 [2] was > 25 µM and the GI50 [3] was > 25 µM. It also gave a GI50 [4] of 5.5 µM, a GI50 [5] of 4.24 µM and a GI50 [6] of 8.1 µM.
With COc1ccc([C@H]2O[C@H](c3ccc(OC)c(OC)c3)[C@@H](C)[C@H]2C)cc1OC [GANSCHISANDRINE] the GI50 [1] was > 75 µM, the GI50 [2] was 58.3 µM and the GI50 [3] was > 75 µM. The GI50 [4] was > 75 µM, the GI50 [5] was 4.4 µM and the GI50 [6] was 17.2 µM.
CC(Cc1ccc(O)c(O)c1)C(C)Cc1ccc(O)c(O)c1 (stereo not drawn) [NORDIHYDROGUAIARETIC ACID] showed an IC50 [7] of 4.4 µM.
In the case of COc1ccc(C[C@@H](C)[C@@H](C)Cc2ccc(OC)c(OC)c2)cc1OC [TERAMEPROCOL], the GI50 [1] is reported as > 50 µM, the GI50 [2] is reported as > 50 µM and the GI50 [3] is reported as > 50 µM. It also gave a GI50 [4] of 4.54 µM, a GI50 [5] of 5.36 µM and a GI50 [6] of 17.1 µM.
